Legend:
LoVo [1] = experiment: Cytotoxicity against human LoVo cells after 48 hrs by SRB assay; format: functional; details: for CC50: read-out: LC50 (the source's name)
A549 = experiment: Cytotoxicity against human A549 cells after 48 hrs by SRB assay; format: functional, cell-based; details: Homo sapiens, A549, 48 h; for GI50: read-out: GI50
Summary of the method: (§1)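 Cells grown in RPMI 1640 with 10% FBS and penicillin/streptomycin at 37 °C and 5% CO₂, trypsinized, then seeded at 5 × 10³/well. After 18 h drug-free attachment, samples in DMSO/EtOH/PBS (0.5:0.5:99) were added for 48 h continuous exposure. Cells were fixed with cold TCA (1 h, 4 °C) and stained with SRB (10 min). Tris-solubilized stain read at 490 nm. Triplicate wells, mean ± SD; GI₅₀ derived.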

[2] = Cytotoxicity against human IGROV-ET cells after 48 hrs by SRB assay; format: functional; details: for CC50: read-out: LC50 (the source's name); summary of the method: as §1
K562 = experiment: Cytotoxicity against human K562 cells after 48 hrs by SRB assay; format: functional; details: K562, 48 h; for CC50: read-out: LC50 (the source's name); summary of the method: as §1
[3] = Cytotoxicity against human IGROV cells after 48 hrs by SRB assay; format: functional; details: for CC50: read-out: LC50 (the source's name); summary of the method: as §1
HT-29 = experiment: Cytotoxicity against human HT29 cells after 48 hrs by SRB assay; format: functional, cell-based; details: Homo sapiens, HT-29, 48 h; for CC50: read-out: LC50 (the source's name); summary of the method: as §1
LNCaP = experiment: Cytotoxicity against human LNcaP cells after 48 hrs by SRB assay; format: functional; details: for CC50: read-out: LC50 (the source's name); summary of the method: as §1
LoVo [4] = experiment: Cytotoxicity against human doxorubicin resistant LoVo cells after 48 hrs by SRB assay; format: functional; details: for CC50: read-out: LC50 (the source's name); summary of the method: as §1
DU-145 = experiment: Cytotoxicity against human DU145 cells after 48 hrs by SRB assay; format: functional, cell-based; details: Homo sapiens, DU-145, 48 h; for CC50: read-out: LC50 (the source's name); for GI50: read-out: GI50; summary of the method: as §1
PANC-1 = experiment: Cytotoxicity against human PANC1 cells after 48 hrs by SRB assay; format: functional; details: PANC-1, 48 h; for CC50: read-out: LC50 (the source's name); summary of the method: as §1
SK-MEL-28 = experiment: Cytotoxicity against human SK-MEL-28 cells after 48 hrs by SRB assay; format: functional, cell-based; details: Homo sapiens, SK-MEL-28, 48 h; for GI50: read-out: GI50; for CC50: read-out: LC50 (the source's name); summary of the method: as §1
HeLa = experiment: Cytotoxicity against human HeLa cells after 48 hrs by SRB assay; format: functional; details: read-out: LC50 (the source's name); summary of the method: as §1
[5] = Cytotoxicity against human HeLa-APL cells after 48 hrs by SRB assay; format: functional; summary of the method: as §1

## C/C=C1\NC(=O)[C@H](Cc2ccccc2)NC(=O)[C@@H](C(C)C)NC(=O)[C@@H]([C@H](C)CC)NC(=O)[C@H](NC(=O)[C@H](NC(=O)[C@H](CCC(=O)O)NC(=O)[C@H]2CCCN2C(=O)[C@H](NC(=O)[C@@H](NC(=O)[C@@H](NC(=O)[C@H](NC(=O)CCCC(C)C)C(C)C)[C@@H](C)O)C(C)C)C(C)C)[C@H](C)CC)[C@H](C)OC(=O)[C@H](C(C)C)NC1=O
LoVo [1]
  GI50: 785 nM
  TGI: 692 nM
  CC50: 1350 nM
A549
  LC50: 22600 nM
  TGI: 8950 nM
  GI50: 1090 nM
[2]
  TGI: 3530 nM
  CC50: 3540 nM
[2]; read-out: GI50
  GI50: 3540 nM
K562
  GI50: 3320 nM
  TGI: 4200 nM
  CC50: 2900 nM
[3]
  TGI: 2530 nM
  CC50: 3200 nM
[3]; read-out: GI50
  GI50: 1950 nM
HT-29
  GI50: 2670 nM
  TGI: 3260 nM
  CC50: 4000 nM
LNCaP
  GI50: 1880 nM
  TGI: 3130 nM
  CC50: 4360 nM
LoVo [4]
  CC50: 3590 nM
DU-145
  CC50: 10200 nM
PANC-1
  GI50: 2500 nM
  TGI: 2540 nM
  CC50: 2600 nM
SK-MEL-28
  TGI: 4980 nM
  GI50: 5890 nM
  CC50: 1980 nM

## C/C=C1\NC(=O)[C@H](Cc2ccccc2)NC(=O)[C@@H](C(C)C)NC(=O)[C@@H]([C@H](C)CC)NC(=O)[C@H](NC(=O)[C@H](NC(=O)[C@H](CCCN)NC(=O)[C@H]2CCCN2C(=O)[C@H](NC(=O)[C@@H](NC(=O)[C@@H](NC(=O)[C@@H](CC(C)C)NC(=O)CCCC(C)C)[C@@H](C)O)C(C)C)C(C)C)[C@H](C)CC)[C@H](C)OC(=O)[C@H](C(C)C)NC1=O
HeLa
  CC50: 955 nM
LoVo [1]
  GI50: 608 nM
  TGI: 842 nM
  CC50: 856 nM
A549
  LC50: 1080 nM
[2]
  GI50: 298 nM
  CC50: 365 nM
[2]; read-out: GI50
  GI50: 1310 nM
K562
  GI50: 2720 nM
  TGI: 2430 nM
  CC50: 2180 nM
[3]
  GI50: 845 nM
  CC50: 5640 nM
[3]; read-out: GI50
  GI50: 1050 nM
HT-29
  GI50: 661 nM
  TGI: 728 nM
  CC50: 509 nM
LNCaP
  GI50: 1790 nM
  TGI: 2550 nM
  CC50: 1130 nM
LoVo [4]
  GI50: 325 nM
  TGI: 329 nM
  CC50: 3370 nM
DU-145
  TGI: 1070 nM
  GI50: 1340 nM
  CC50: 889 nM
[5]
  GI50: 1000 nM
  LC50 (concentration giving 50% net cell kill): 948 nM
  TGI: 1460 nM
PANC-1
  GI50: 2910 nM
  TGI: 5210 nM
  CC50: 2790 nM
SK-MEL-28
  TGI: 1070 nM
  GI50: 1090 nM
  CC50: 1060 nM

## C/C=C1\NC(=O)[C@H](Cc2ccccc2)NC(=O)[C@@H](C(C)C)NC(=O)[C@@H]([C@H](C)CC)NC(=O)[C@H](NC(=O)[C@H](NC(=O)[C@H](CCCN)NC(=O)[C@H]2CCCN2C(=O)[C@H](NC(=O)[C@@H](NC(=O)[C@@H](NC(=O)[C@H](NC(=O)Cc2ccc(C(F)(F)F)cc2)C(C)C)[C@@H](C)O)C(C)C)C(C)C)[C@H](C)CC)[C@H](C)OC(=O)[C@H](C(C)C)NC1=O
LoVo [1]
  GI50: 458 nM
  TGI: 492 nM
  CC50: 819 nM
A549
  LC50: 1100 nM
  TGI: 2150 nM
  GI50: 1840 nM
[2]
  GI50: 675 nM
  CC50: 524 nM
[2]; read-out: GI50
  GI50: 866 nM
K562
  GI50: 2230 nM
  TGI: 2520 nM
  CC50: 2790 nM
[3]
  GI50: 892 nM
  CC50: 1890 nM
[3]; read-out: GI50
  GI50: 1000 nM
HT-29
  GI50: 1680 nM
  TGI: 2300 nM
  CC50: 2920 nM
LNCaP
  GI50: 1630 nM
  TGI: 3130 nM
  CC50: 4400 nM
LoVo [4]
  CC50: 1240 nM
DU-145
  TGI: 5500 nM
  GI50: 5280 nM
  CC50: 6240 nM
PANC-1
  GI50: 2170 nM
  TGI: 2250 nM
  CC50: 2340 nM
SK-MEL-28
  TGI: 15900 nM
  GI50: 2800 nM
  CC50: 1200 nM

## C/C=C1\NC(=O)[C@H](Cc2ccccc2)NC(=O)[C@@H](C(C)C)NC(=O)[C@@H]([C@H](C)CC)NC(=O)[C@H](NC(=O)[C@H](NC(=O)[C@H](CCCN)NC(=O)[C@H]2CCCN2C(=O)[C@H](NC(=O)CCCC(C)C)C(C)C)[C@H](C)CC)[C@H](C)OC(=O)[C@H](C(C)C)NC1=O
LoVo [1]
  CC50: 4320 nM
A549
  LC50: 2870 nM
[2]
  CC50: 6210 nM
K562
  GI50: 3480 nM
  TGI: 3510 nM
  CC50: 3540 nM
[3]
  CC50: 6040 nM
HT-29
  CC50: 7470 nM
LNCaP
  GI50: 9850 nM
  TGI: 9970 nM
  CC50: 8890 nM
LoVo [4]
  CC50: 5840 nM
DU-145
  CC50: 22300 nM
PANC-1
  GI50: 2920 nM
  TGI: 2660 nM
  CC50: 2450 nM
SK-MEL-28
  CC50: 2500 nM

— ChEMBL document CHEMBL1156597, “Structure-activity relationship of kahalalide F synthetic analogues” (J Med Chem, 2008)
